Compound activity deposited in PubChem by Sanford-Burnham Center for Chemical Genomics.
SENP8 block-1 – SENP8 protease inhibition; purified SENP8, Z-RLRGG-aminoluciferin cleavage, luminescence; inhibition, % at 10 µM; 330,000 compounds, 1.2% hits; AID 2540; in the data active means inhibition above about 50%
Target sequence (Q96LD8 whole entry, looked up): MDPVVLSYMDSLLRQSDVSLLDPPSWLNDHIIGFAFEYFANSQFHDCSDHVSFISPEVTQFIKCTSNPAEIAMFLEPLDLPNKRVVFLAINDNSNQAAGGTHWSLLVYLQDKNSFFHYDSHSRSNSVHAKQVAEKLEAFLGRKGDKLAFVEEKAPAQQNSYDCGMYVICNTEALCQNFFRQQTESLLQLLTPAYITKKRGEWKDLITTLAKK
SENP1 FRET inh – SENP1 (human) catalytic domain inhibition | Q9P0U3 | recombinant SENP1 catalytic domain, CyPet-SUMO1-YPet FRET cleavage | inhibition, % at 10 µM | 360,000 compounds, 0.21% hits | AID 624204;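 active means inhibition at least 30% at 10 µM, raw YFP signal under a set limit, fluorescence ratio 0.5 to 1.5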;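 further: 0% = enzyme with DMSO and 100% = no enzyme wells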
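system = hSENP1 catalytic domain, recombinant | reagent = SFCypet-SUMO1-SFYpet substrate at 25 nM | doses = one dose per compound, 10 µM, 0.5% DMSO | incubation = enzyme reaction for 50 min at room temperature, dark | measured by = FRET, CFP and YFP emission | controls = no-enzyme low, enzyme-DMSO high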
SENP6 block – inhibitors of human SENP6 protease; Q9GZR1; Recombinant SENP6 catalytic domain, aminoluciferin luminescence; inhibition, % at 10 µM; 330,000 compounds, 1.8% hits; AID 2599;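 active means inhibition above about 50% at the single tested dose, limit read from the data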;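 further: plate controls were DMSO wells with enzyme for no effect and DMSO wells lacking enzyme for full effect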
SENP7 block – blocks the human protease SENP7 | recombinant SENP7, Z-RLRGG-aminoluciferin luminescence, 40 min | inhibition, % at 5 µM | 330,000 compounds, 1.5% hits | AID 434973;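 active means inhibition above about 50% at the single test dose, limit read from the data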;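 further: plate controls were DMSO with enzyme for no effect and no enzyme buffer wells for full effect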
Target sequence (Q9BQF6 706-1050 limits assumed): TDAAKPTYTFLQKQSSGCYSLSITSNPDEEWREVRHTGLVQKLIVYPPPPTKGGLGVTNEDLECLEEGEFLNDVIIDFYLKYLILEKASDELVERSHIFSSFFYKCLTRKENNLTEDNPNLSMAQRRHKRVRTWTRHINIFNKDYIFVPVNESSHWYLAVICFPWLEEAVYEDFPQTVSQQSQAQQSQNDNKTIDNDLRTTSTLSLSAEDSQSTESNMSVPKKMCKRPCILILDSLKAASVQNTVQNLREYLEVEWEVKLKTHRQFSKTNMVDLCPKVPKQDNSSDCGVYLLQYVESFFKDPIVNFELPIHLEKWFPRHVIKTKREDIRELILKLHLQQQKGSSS
SENP8 block-2 – inhibitors of human SENP8 protease; Q96LD8; recombinant SENP8, Nedd8 substrate fluorescence; inhibition, % at 20 µM; 360,000 compounds, 0.64% hits; AID 602440; in the data active means inhibition mostly above about 40%, no sharp cut-off; inactive means mostly below about 27%
SENP8 conf – confirmation of human SENP8 protease inhibitors; AID 488912; Recombinant SENP8, Z-RLRGG-aminoluciferin luminescence, 60 min; 6,200 compounds, 40% hits; shares compounds with SENP7 block; inhibition, % at 12.5 µM;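 active means mean inhibition across replicates above about 50%, limit read from the data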
SENP6 conf – human SENP6 inhibition, confirmed | inhibition, % at 12.5 µM | shares compounds with SENP7 block | AID 488915 | 6,200 compounds, 58% hits | recombinant SENP6, Z-RLRGG-aminoluciferin luminescence
SENP7 confirm – human SENP7 inhibition, confirmed; 6,200 compounds, 69% hits; inhibition, % at 12.5 µM; AID 488917; recombinant SENP7, Z-RLRGG-aminoluciferin luminescence, 40 min; shares compounds with SENP7 block
Casp3 select – caspase-3 inhibition (SENP selectivity assay); shares compounds with SENP7 block; purified caspase-3, Z-DEVD-aminoluciferin luminescence, 60 min; inhibition, % at 12.5 µM; 6,200 compounds, 60% hits; AID 488918;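 active means mean inhibition above about 50%, limit read from the data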;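 further: plate controls were enzyme with DMSO for no effect and wells without caspase-3 for full effect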
SENP luc ctr – counter-screen for SENP inhibitors: luminescence interference; shares compounds with SENP7 block; Pre-incubated SENP8/Z-RLRGG-aminoluciferin, luciferase luminescence interference; inhibition, % at 12.5 µM; 6,200 compounds, 39% hits; AID 488919;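 active means mean inhibition above about 50% when retested at one dose, limit read from the data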;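 further: plate controls were DMSO wells with completed reaction for no effect and substrate without enzyme for full effect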
* = called active by the depositor; i = inactive; x = no result shown. A selection: hits, their analogues and other compounds. The true share with any hit is near 2.5%.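 How the source made its calls, unless noted: active means mean inhibition above about 50% in the one-dose retest (limit read from the data); inactive means the rest.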

SMILES	SENP8 block-1	SENP1 FRET inh	SENP6 block	SENP7 block	SENP8 block-2	SENP8 conf	SENP6 conf	SENP7 confirm	Casp3 select	SENP luc ctr
O=C(NNc1nc2ccc(F)cc2s1)c1cccc(F)c1	22	2	49	8	0	x	x	x	x	x
COc1cc(OC)cc(-c2cc3ccc(OC)cc3cn2)c1	97*	0	99*	100*	-304	100*	101*	104*	99*	98*
O=C(NC1CCCCCC1)c1cc2ccccc2oc1=O	40	-1	73*	56*	-136	50*	60*	68*	63*	19
Cc1ccccc1NC(=O)Nc1ccccc1C(N)=O	-5	2	-6	3	-4	x	x	x	x	x
O=C(Nc1ccc(COc2ccccc2)cc1)Nc1cccc(C(=O)O)c1	93*	1	97*	92*	4	48	100*	18	60*	45
CC(C)C[C@H]1CN(CCCC[C@@H]2CNC(=O)C(=O)N2CC2CCCCC2)C(=O)C(=O)N1Cc1ccccc1	x	1	x	x	13	x	x	x	x	x
CCNC(=O)C1CCCN(Cc2cc(-c3ccccc3)on2)CC1 (stereo not given)	x	-4	x	x	9	x	x	x	x	x
Cc1ccc(-c2csc(NC(=O)c3cccc(C)c3)c2C(=O)O)cc1	92*	-2	97*	69*	-98	-7	96*	100*	91*	84*
C=CCn1c(=NC(=O)c2cccc(N3C(=O)CCC3=O)c2)sc2cccc(OC)c21	9	0	6	-5	-426	x	x	x	x	x
CCN(CC)Cc1cc(Oc2ccc(O)c(CN(CC)CC)c2)ccc1O	x	2	x	x	7	x	x	x	x	x
Cc1nn(-c2ccccn2)c2c1C(c1c(F)cccc1Cl)C1=C(N2)c2ccccc2C1=O (stereo not given)	-1	x	8	0	x	x	x	x	x	x
O=C(Cn1nnc(-c2ccc3c(c2)OCO3)n1)Nc1ccccc1C(=O)O	80*	0	89*	60*	-4	48	87*	97*	87*	87*
NC(=O)c1c(NC(=O)c2ccccc2F)sc2c1CCCC2	19	-2	56*	20	-160	-7	26	2	4	-4
O=C(c1ccc(N2C(=O)c3ccccc3C2=O)cc1)N1CCN(S(=O)(=O)c2ccccc2F)CC1	x	4	x	x	2	x	x	x	x	x
O=C(O)Cn1ccc2cc(S(=O)(=O)N3CCCCC3)ccc21	x	-1	x	x	-10	x	x	x	x	x
Cc1ccnc(NC(=O)c2ccc3c(c2)OCO3)c1	80*	2	69*	92*	-1	6	87*	98*	96*	87*
O=C(Nc1nnc(C(F)(F)F)s1)c1cccnc1	20	7	55*	48	-4	54*	54*	88*	85*	66*
Nc1ncnc2c1ncn2[C@@H]1O[C@H](C(=O)N[C@H](CO)Cc2ccc(O)cc2)[C@@H](O)[C@H]1O	x	-3	x	x	22	x	x	x	x	x
Cc1ccc(S(=O)(=O)N(C)CC(=O)N(C)Cc2cccs2)cc1	x	2	x	x	7	x	x	x	x	x
Cc1cc(C(=O)NCc2ccccc2Cl)n(-c2ccccc2)n1	0	1	-18	-7	6	x	x	x	x	x
CC1=CC(=C(C#N)c2nc3ccccc3s2)C=C(C)N1CC1CCCO1 (stereo not given)	26	-35	82*	18	34	-4	-5	-1	9	4
O=C(Cc1ccccc1)O/N=C1\CCCc2ccccc21	34	2	-11	35	4	x	x	x	x	x
COc1ccc(/C=C/c2cc(C(=O)O)c3ccccc3n2)cc1	69*	-39	-3	55*	-438	-24	-3	2	-3	7
Cc1n[nH]c2ccc([N+](=O)[O-])cc2c1=O	x	2	x	x	12	x	x	x	x	x
CC(C)c1ccc(/C=N/NC(=O)c2ccccn2)cc1	79*	1	86*	80*	14	71*	84*	98*	89*	38
SMILES	SENP8 block-1	SENP1 FRET inh	SENP6 block	SENP7 block	SENP8 block-2	SENP8 conf	SENP6 conf	SENP7 confirm	Casp3 select	SENP luc ctr
O=C(CC[C@H]1O[C@@H](n2cnc3c(NC(=O)c4ccccc4)ncnc32)[C@H](O)[C@@H]1O)NCc1ccc(OC(F)(F)F)cc1	x	0	x	x	7	x	x	x	x	x
O=C(N/N=C/C(Cl)=C\c1ccccc1)c1cccs1	52*	5	63*	43	-19	9	59*	85*	31	9
O=C(/C=C/c1ccccc1[N+](=O)[O-])NCCN1C(=O)S/C(=C\c2ccc(F)cc2)C1=O	-11	-1	18	81*	19	-10	-3	-6	5	3
O=C1N/C(=N\S(=O)(=O)Cc2ccccc2)S/C1=C/c1cccc([N+](=O)[O-])c1	-14	-1	9	4	15	x	x	x	x	x
C=CCn1c2ccccc2c(=O)c2cc(C#CC[C@@H](C)O)ccc21	37	-33	56*	30	i	59*	59*	76*	52*	33
CCOC(=O)[C@]12CCCC=C1N(Cc1cccc3ccccc13)C(=O)[C@H](CC(=O)NCCCN1CCCC1=O)C2	x	1	x	x	24	x	x	x	x	x
CCOc1ccc(N=NC2C(=O)N(C(N)=S)N=C2C)cc1 (stereo not given)	93*	5	97*	88*	14	71*	97*	102*	97*	90*
CC(C)CCN1CCN(Cc2ccc(C#CCCO)cc2)CC1CCO (stereo not given)	1	2	10	4	9	x	x	x	x	x
Cc1ccc(/C(N)=N/OC(=O)c2cccs2)cc1	68*	2	73*	67*	9	58*	65*	91*	73*	60*
CCNc1nc(-c2ccc(Cl)cc2)cs1	72*	1	85*	62*	13	-21	71*	94*	60*	69*
COc1ccccc1C=NNC(=O)NN=Cc1ccccc1OC	x	3	x	x	11	x	x	x	x	x
COc1ccc(/C=N/Nc2snc(SC)c2C#N)cc1OC	19	-1	61*	4	-272	6	8	33	12	3
Clc1cc(Cl)c(OCc2nc(-c3ccccn3)no2)cc1Cl	81*	1	61*	81*	6	15	50	96*	52*	8
Cc1nnc(NC(=O)C2COc3ccccc3O2)s1 (stereo not given)	-4	5	-11	5	4	x	x	x	x	x
